ChEMBL document CHEMBL3297654, “Synthesis, antimicrobial and cytotoxic activities, and structure-activity relationships of gypsogenin derivatives against human cancer cells” (Eur J Med Chem, 2014)
≈ marks a conversion by molar mass, not a printed value. Calls of active or inactive are those of the source. The calls are words filed in the database; no cut-off is given here.

Key:
Proteus vulgaris = assay: Antimicrobial activity against Proteus vulgaris ATCC 33420 assessed as zone of inhibition at 30 uL for 24 hrs at 37 degC by disk diffusion test; assay type: functional, organism-based
How it was run: (§1)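 Compound (30 µL of a fresh 1000 µg/mL DMSO stock) goes into a 6 mm well cut in Mueller Hinton agar inoculated with 0.1 mL broth culture adjusted to 0.5 McFarland (about 1×10^8 cells/mL). Plates are incubated 24 h at 37 °C, then zone of inhibition diameter is measured in mm.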

Cyberlindnera jadinii = assay: Antimicrobial activity against Candida utilis ATCC 9950 assessed as zone of inhibition at 30 uL for 24 hrs at 30 degC by disk diffusion test; assay type: functional, organism-based
How it was run: (§2)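 Agar well diffusion on Mueller Hinton agar seeded with 0.1 mL broth culture (18–24 h), adjusted to 0.5 McFarland (about 1×10^8 bacteria or 1×10^6 yeast cells/mL). A 6 mm well is filled with 30 µL of compound from a fresh 1000 µg/mL DMSO stock. Plates are held at 30 °C for 24 h and inhibition zone diameter is read in mm.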

HL-60 [1] = assay: Antiproliferative activity against human HL60 cells after 24 and 72 hrs by MTT assay; assay type: functional, cell-based
How it was run: (§3)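 ATCC human cell lines are kept in RPMI, DMEM or McCoy's 5A with 10–15% heat-inactivated FCS at 37 °C and 5% CO2. They are seeded at 1×10^4–1×10^5 cells/mL in 48-well plates and exposed to 0.5, 10, 20 or 40 µM. Viability is read by MTT (590 nm) at 24 and 72 h. Growth is expressed relative to untreated cells and IC50 is fitted, in triplicate.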

Candida tropicalis = assay: Antimicrobial activity against Candida tropicalis assessed as zone of inhibition at 30 uL for 24 hrs at 30 degC by disk diffusion test; assay type: functional, organism-based; how it was run: as §2
HT-29 [2] = assay: Antiproliferative activity against human HT-29 cells after 24 and 72 hrs by MTT assay; assay type: functional, cell-based; how it was run: as §3
Salmonella typhimurium = assay: Antimicrobial activity against Salmonella typhimurium ATCC 14028 assessed as zone of inhibition at 30 uL for 24 hrs at 37 degC by disk diffusion test; assay type: functional, organism-based; details: Salmonella enterica subsp. enterica serovar Typhimurium; how it was run: as §1
Enterococcus faecalis = assay: Antimicrobial activity against Enterococcus faecalis ATCC 29212 assessed as zone of inhibition at 30 uL for 24 hrs at 37 degC by disk diffusion test; assay type: functional, organism-based; how it was run: as §1
Nakaseomyces glabratus = assay: Antimicrobial activity against Candida glabrata assessed as zone of inhibition at 30 uL for 24 hrs at 30 degC by disk diffusion test; assay type: functional, organism-based; how it was run: as §2
Caco-2 [3] = assay: Induction of necrosis in human Caco2 cells at 20 uM after 48 hrs by Hoechst 33258/propidium iodide staining based phase contrast microscopic analysis; assay type: functional
How it was run: (§4)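 Cells in 48-well plates treated with 0.5, 10, 20 or 40 µM for 24 and 48 h. Values are read at 48 h, 20 µM for test agents and 0.5 µM for controls. Staining is Hoechst 33258/propidium iodide double staining with fluorescence microscopy. Blue nuclei are viable or early-to-mid apoptotic, and pink nuclei are late apoptotic or necrotic. Apoptosis and necrosis are scored from chromatin condensation as % of cells. Cells are grown at 37 °C in 5% CO2 in RPMI, DMEM or McCoy's 5A with 10–15% heat-inactivated FCS.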

Caco-2 [4] = assay: Induction of apoptosis in human Caco2 cells at 20 uM after 48 hrs by Hoechst 33258/propidium iodide staining based phase contrast microscopic analysis; assay type: functional; how it was run: as §4
MCF7 [5] = assay: Antiproliferative activity against human MCF7 cells after 24 and 72 hrs by MTT assay; assay type: functional, cell-based; how it was run: as §3
HL-60 [6] = assay: Induction of necrosis in human HL60 cells at 20 uM after 48 hrs by Hoechst 33258/propidium iodide staining based phase contrast microscopic analysis; assay type: functional; how it was run: as §4
[7] = Antiproliferative activity against human Saos2 cells after 24 and 72 hrs by MTT assay; assay type: functional, cell-based; details: SAOS-2; how it was run: as §3
HT-29 [8] = assay: Induction of apoptosis in human HT-29 cells at 20 uM after 48 hrs by Hoechst 33258/propidium iodide staining based phase contrast microscopic analysis; assay type: functional; how it was run: as §4
Bacillus cereus [9] = assay: Antimicrobial activity against Bacillus cereus ATCC 11778 for 24 hrs by microdillution method; assay type: functional
How it was run: (§5)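 Broth microdilution. Compound is dissolved in DMSO (2 mg/mL) and diluted in Mueller Hinton broth as two-fold serial dilutions from 256 to 0.125 µg/mL. Bacteria are pre-grown in nutrient broth at 30 °C, and the final inoculum is about 10^6 cfu/mL. Tests are incubated 37 °C for 24 h. MIC is the lowest concentration giving complete inhibition. Streptomycin is the positive control.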

HeLa [10] = assay: Induction of necrosis in human HeLa cells at 20 uM after 48 hrs by Hoechst 33258/propidium iodide staining based phase contrast microscopic analysis; assay type: functional; how it was run: as §4
Staphylococcus aureus = assay: Antimicrobial activity against Staphylococcus aureus ATCC 25923 assessed as zone of inhibition at 30 uL for 24 hrs at 37 degC by disk diffusion test; assay type: functional, organism-based; how it was run: as §1
Micrococcus luteus = assay: Antimicrobial activity against Micrococcus luteus ATCC 9341 assessed as zone of inhibition at 30 uL for 24 hrs at 30 degC by disk diffusion test; assay type: functional, organism-based; how it was run: as §2
Bacillus thuringiensis [11] = assay: Antimicrobial activity against Bacillus thuringiensis assessed as zone of inhibition at 30 uL for 24 hrs at 30 degC by disk diffusion test; assay type: functional; how it was run: as §2
SAOS-2 [12] = assay: Induction of apoptosis in human Saos2 cells at 20 uM after 48 hrs by Hoechst 33258/propidium iodide staining based phase contrast microscopic analysis; assay type: functional; how it was run: as §4
Bacillus subtilis [13] = assay: Antimicrobial activity against Bacillus subtilis ATCC 6633 for 24 hrs by microdillution method; assay type: functional; how it was run: as §5
Candida albicans = assay: Antimicrobial activity against Candida albicans ATCC 10231 assessed as zone of inhibition at 30 uL for 24 hrs at 30 degC by disk diffusion test; assay type: functional, organism-based; how it was run: as §2
HeLa [14] = assay: Antiproliferative activity against human HeLa cells after 24 and 72 hrs by MTT assay; assay type: functional, cell-based; how it was run: as §3
Escherichia coli = assay: Antimicrobial activity against Escherichia coli ATCC 25922 assessed as zone of inhibition at 30 uL for 24 hrs at 37 degC by disk diffusion test; assay type: functional, organism-based; how it was run: as §1
MCF7 [15] = assay: Induction of apoptosis in human MCF7 cells at 20 uM after 48 hrs by Hoechst 33258/propidium iodide staining based phase contrast microscopic analysis; assay type: functional; how it was run: as §4
HL-60 [16] = assay: Induction of apoptosis in human HL60 cells at 20 uM after 48 hrs by Hoechst 33258/propidium iodide staining based phase contrast microscopic analysis; assay type: functional; how it was run: as §4
Saccharomyces cerevisiae = assay: Antimicrobial activity against Saccharomyces cerevisiae ATCC 9763 assessed as zone of inhibition at 30 uL for 24 hrs at 30 degC by disk diffusion test; assay type: functional, organism-based; how it was run: as §2
Bacillus subtilis [17] = assay: Antimicrobial activity against Bacillus subtilis ATCC 6633 assessed as zone of inhibition at 30 uL for 24 hrs at 30 degC by disk diffusion test; assay type: functional; how it was run: as §2
HT-29 [18] = assay: Induction of necrosis in human HT-29 cells at 20 uM after 48 hrs by Hoechst 33258/propidium iodide staining based phase contrast microscopic analysis; assay type: functional; how it was run: as §4
Pseudomonas aeruginosa = assay: Antimicrobial activity against Pseudomonas aeruginosa ATCC 35032 assessed as zone of inhibition at 30 uL for 24 hrs at 37 degC by disk diffusion test; assay type: functional, organism-based; how it was run: as §1
Klebsiella pneumoniae = assay: Antimicrobial activity against Klebsiella pneumoniae ATCC 13882 assessed as zone of inhibition at 30 uL for 24 hrs at 37 degC by disk diffusion test; assay type: functional, organism-based; how it was run: as §1
MCF7 [19] = assay: Induction of necrosis in human MCF7 cells at 20 uM after 48 hrs by Hoechst 33258/propidium iodide staining based phase contrast microscopic analysis; assay type: functional; how it was run: as §4
SAOS-2 [20] = assay: Induction of necrosis in human Saos2 cells at 20 uM after 48 hrs by Hoechst 33258/propidium iodide staining based […] microscopic analysis; assay type: functional; how it was run: as §4
HeLa [21] = assay: Induction of apoptosis in human HeLa cells at 20 uM after 48 hrs by Hoechst 33258/propidium iodide staining based phase contrast microscopic analysis; assay type: functional; how it was run: as §4
Caco-2 [22] = assay: Antiproliferative activity against human Caco2 cells after 24 and 72 hrs by MTT assay; assay type: functional, cell-based; how it was run: as §3
Bacillus thuringiensis [23] = assay: Antimicrobial activity against Bacillus thuringiensis for 24 hrs by microdillution method; assay type: functional; how it was run: as §5
Bacillus cereus [24] = assay: Antimicrobial activity against Bacillus cereus ATCC 11778 assessed as zone of inhibition at 30 uL for 24 hrs at 30 degC by disk diffusion test; assay type: functional; how it was run: as §2
[25] = tested on: Staphylococcus epidermidis; assay: Antimicrobial activity against Staphylococcus epidermidis ATCC 12228 assessed as zone of inhibition at 30 uL for 24 hrs at 37 degC by disk diffusion test; assay type: functional, organism-based; how it was run: as §1

Row | SMILES | diameter of the inhibition zone (DIZ) (Proteus vulgaris) | diameter of the inhibition zone (DIZ) (Cyberlindnera jadinii) | IC50 (HL-60 [1]) [µM] | diameter of the inhibition zone (DIZ) (Candida tropicalis) | IC50 (HT-29 [2]) [µM] | diameter of the inhibition zone (DIZ) (Salmonella typhimurium) | diameter of the inhibition zone (DIZ) (Enterococcus faecalis) | diameter of the inhibition zone (DIZ) (Nakaseomyces glabratus) | Activity (Caco-2 [3]) [%] | Activity (Caco-2 [4]) [%] | IC50 (MCF7 [5]) [µM] | Activity (HL-60 [6]) [%] | IC50 [7] [µM] | Activity (HT-29 [8]) [%] | Activity (HeLa [10]) [%] | diameter of the inhibition zone (DIZ) (Staphylococcus aureus) | diameter of the inhibition zone (DIZ) (Micrococcus luteus) | diameter of the inhibition zone (DIZ) (Bacillus thuringiensis [11]) | Activity (SAOS-2 [12]) [%] | MIC (Bacillus thuringiensis [23]) | also measured
1 | CC(=O)O[C@H]1CC[C@]2(C)[C@H]3CC=C4[C@@H]5CC(C)(C)CC[C@]5(C(=O)OCc5ccccc5)CC[C@@]4(C)[C@]3(C)CC[C@H]2[C@]1(C)/C=N/O | inactive | inactive | 8.68 | inactive | 21.4 | inactive | inactive | inactive | 33 | 19 | 9.9 | 50 | 11.7 | 24 | 50 | inactive | inactive | inactive | 24 | inactive | MIC (Bacillus cereus [9]): inactive; MIC (Bacillus subtilis [13]): inactive; diameter of the inhibition zone (DIZ) (Candida albicans): inactive; IC50 (HeLa [14]): 40.3 µM; diameter of the inhibition zone (DIZ) (Escherichia coli): inactive; Activity (MCF7 [15]): 10%; Activity (HL-60 [16]): 5%; diameter of the inhibition zone (DIZ) (Saccharomyces cerevisiae): inactive; diameter of the inhibition zone (DIZ) (Bacillus subtilis [17]): inactive; Activity (HT-29 [18]): 14%; diameter of the inhibition zone (DIZ) (Pseudomonas aeruginosa): inactive; diameter of the inhibition zone (DIZ) (Klebsiella pneumoniae): inactive; Activity (MCF7 [19]): 48%; Activity (SAOS-2 [20]): 44%; Activity (HeLa [21]): 15%; IC50 (Caco-2 [22]): 20.3 µM; diameter of the inhibition zone (DIZ) (Bacillus cereus [24]): inactive; diameter of the inhibition zone (DIZ) [25]: inactive
2 | CC1(C)CC[C@]2(C(=O)O)CC[C@]3(C)C(=CC[C@@H]4[C@@]5(C)CC[C@H](O)[C@@](C)(/C=N/O)[C@@H]5CC[C@]43C)[C@@H]2C1 | inactive | inactive | 3.9 | inactive | 10.9 | inactive | inactive | inactive | 3 | 23 | 7.5 | 3 | 7.93 | 27 | 3 | inactive | inactive | 10 mm | 27 | 128 µg/mL (≈ 264 µM) | MIC (Bacillus cereus [9]; ATCC 11778, 24 h): 128 µg/mL (≈ 264 µM); MIC (Bacillus subtilis [13]; ATCC 6633, 24 h): 64 µg/mL (≈ 132 µM); diameter of the inhibition zone (DIZ) (Candida albicans): inactive; IC50 (HeLa [14]): 8.71 µM; diameter of the inhibition zone (DIZ) (Escherichia coli): inactive; Activity (MCF7 [15]): 26%; Activity (HL-60 [16]): 30%; diameter of the inhibition zone (DIZ) (Saccharomyces cerevisiae): inactive; diameter of the inhibition zone (DIZ) (Bacillus subtilis [17]): 11 mm; Activity (HT-29 [18]): 0.7%; diameter of the inhibition zone (DIZ) (Pseudomonas aeruginosa): inactive; diameter of the inhibition zone (DIZ) (Klebsiella pneumoniae): inactive; Activity (MCF7 [19]): 4%; Activity (SAOS-2 [20]): 3%; Activity (HeLa [21]): 26%; IC50 (Caco-2 [22]): 28.1 µM; diameter of the inhibition zone (DIZ) (Bacillus cereus [24]): 9 mm; diameter of the inhibition zone (DIZ) [25]: inactive
3 | CN[C@@H]1[C@H](O[C@H]2[C@H](O[C@H]3[C@H](O)[C@@H](O)[C@H](N=C(N)N)[C@@H](O)[C@@H]3N=C(N)N)O[C@@H](C)[C@]2(O)C=O)O[C@@H](CO)[C@H](O)[C@H]1O [STREPTOMYCIN] | – | – | – | – | – | – | – | – | – | – | – | – | – | – | – | – | – | – | – | 64 µg/mL (≈ 110 µM) | MIC (Bacillus cereus [9]; ATCC 11778, 24 h): 64 µg/mL (≈ 110 µM); MIC (Bacillus subtilis [13]; ATCC 6633, 24 h): 64 µg/mL (≈ 110 µM)
